Hits are enriched below; roughly 10% of the tested compounds scored in any of these assays.
Lmaj promast: Leishmania major promastigote growth inhibition, primary screen. inhibition, % at 10 µM. actives 9% (n = 200,000). Leishmania major promastigotes, resazurin fluorescence viability; in the data active = inhibition above about 50%;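 note: promastigotes grown with compound for 44 hours at 28 °C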
WT yeast gro inh: growth inhibition of WT strain, primary screen, mitochondrial fusion inhibitor project, WT and mutant strains, chemical genetic; actives 2.1% (n = 190,000); mitochondrial fusion phenotypic screen; inhibition, % at 10 µM; in the data active = inhibition above about 58%; tested in S. cerevisiae
PMI activator: activators of human PMI, primary screen, biochemical, fluorescence intensity, near-Km mannose 6-phosphate; actives 0.005% (n = 190,000); purified human PMI, coupled resazurin fluorescence, 20 min; stronger effect = higher value; 1 = vehicle control, 0 substrate-free wells; Mannose-6-phosphate isomerase (Homo sapiens), P34949; activation factor at 20 µM; AID 1214, 2008;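 active = activation factor of 2 or more at 20 µM, relative to plate controls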
Target sequence (P34949 whole entry, looked up): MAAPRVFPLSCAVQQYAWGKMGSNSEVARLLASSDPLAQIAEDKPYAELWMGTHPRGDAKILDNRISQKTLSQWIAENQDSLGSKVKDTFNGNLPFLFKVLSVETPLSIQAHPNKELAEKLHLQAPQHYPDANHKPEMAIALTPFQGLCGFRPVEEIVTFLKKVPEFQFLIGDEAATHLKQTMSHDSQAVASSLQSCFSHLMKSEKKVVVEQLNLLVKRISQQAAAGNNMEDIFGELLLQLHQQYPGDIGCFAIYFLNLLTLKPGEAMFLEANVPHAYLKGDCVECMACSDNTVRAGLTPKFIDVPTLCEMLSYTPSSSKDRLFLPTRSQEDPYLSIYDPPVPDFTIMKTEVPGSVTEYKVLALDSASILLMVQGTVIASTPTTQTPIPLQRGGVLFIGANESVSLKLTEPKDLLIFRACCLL
Diaphorase act: compounds boosting diaphorase resazurin reduction – biochemical, uHTS, resorufin fluorescence, counter-screen for diaphorase-coupled primary assays, primary screen. actives 0.005% (n = 190,000). Diaphorase/resazurin coupled assay, 16 min; stronger effect = higher value; 1 = vehicle wells, 0 = NADH-free wells. activation factor at 20 µM. AID 1229, 2008;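 active = diaphorase activity raised at least twofold by the compound at 20 µM; inactive = activation factor below 2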
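Assay system: Purified diaphorase enzyme from Clostridium kluyveri | Amount: Enzyme 0.07 U/mL final | Dosing: Compound 20 µM once, DMSO 1% | Timing: 16 min reaction at room temperature | Detection: Fluorescence, excitation 544 nm and emission 590 nm | Evaluation: Higher resorufin formation from activation or reduction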
PMI act satM6P: human PMI activators, high substrate, primary screen, biochemical, fluorescence intensity, near-saturating mannose 6-phosphate; coupled PMI enzyme assay, resazurin fluorescence, 20 min; stronger effect = higher value; 1 = untreated enzyme, 0 = substrate-free blank; AID 1216, 2008; Mannose-6-phosphate isomerase (Homo sapiens), P34949; activation factor at 20 µM; actives 0.34% (n = 190,000);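 active = activation factor of 2 or more at 20 µM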
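Test system: Human PMI in coupled enzyme assay | Input: 15 ng/mL PMI | Medium: HEPES-buffered pH 7.4 with magnesium and detergent | Compound: One concentration, 20 µM, in 1% DMSO | Incubation: Enzyme reaction with compound 20 min at room temperature | Detection: Diaphorase-driven resazurin-to-resorufin fluorescence, excitation 544, emission 590 nm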
An asterisk follows results filed as active; . = not tested or not shown.

SMILES | Lmaj promast | WT yeast gro inh | PMI activator | Diaphorase act | PMI act satM6P
Cc1ccc2nc(C(=O)N3CCc4c([nH]c5ccccc45)C3c3ccccn3)cn2c1 (stereo not given) | 68* | 24 | . | . | .
COC(=O)C1=C(C)NC2=C(C1c1ccc(O)cc1)S(=O)(=O)c1ccccc12 (stereo not given) | 4 | 23 | 1.1 | 1 | 1.1
Cc1ccccc1NC(=O)C(C)O/N=C/c1cccc([N+](=O)[O-])c1 (stereo not given) | 66* | 2 | 0.9 | 0.9 | 1
Cc1ccc(-n2c(-c3ccccc3)cc(/C=N/NC(=O)CC#N)c2-c2ccccc2)cc1 | 6 | 73* | 1 | 1 | 1
O=C(Cc1n[nH]c(=O)[nH]c1=O)N/N=C/c1ccccc1 | -6 | 2 | 1 | 0.9 | 0.9
O=C(Oc1ccc(Cl)c2cccnc12)N1CCCCC1 | -11 | -8 | 1.1 | 1 | 1.1
Cc1ccc(C)c(NC(=S)NCCN(C2CCCCC2)C2CCCC2)c1 | 42 | 5 | 0.9 | 0.9 | 0.8
CC(C)CCNC(=S)Nc1ccc([N+](=O)[O-])cc1 | 68* | 79* | 0.9 | 0.8 | 0.9
CC(C)/C(=N/Nc1ccccc1[N+](=O)[O-])c1ccccc1 | -4 | 64* | 0.8 | 0.5 | 0.5
COc1ccc(NC(=S)N(CCc2c(C)[nH]c3ccc(C)cc23)Cc2cccnc2)cc1 | 100* | -17 | 0.9 | 0.6 | 0.9
Nc1ccc2oc(C3CCCCC3)nc2c1 | -7 | -4 | 0.7 | 0.7 | 0.4
O=S(=O)(c1ccc(Cl)cc1)N1CCN(C(=S)Nc2ccccc2F)CC1 | 6 | -3 | 0.9 | 0.7 | 0.9
COc1ccccc1/C=C/[C@@H]1C[C@H]2CN(Cc3cccc(Cl)c3)C(=O)[C@]23CCCN13 | 4 | 7 | . | . | .
N#Cc1ncc(-c2ccc3c(c2)OCCOCCOCCOCCO3)nc1C#N | 22 | 19 | 0.9 | 0.9 | 0.9
CNC(=O)c1[nH]cnc1C(=O)Nc1ccccc1C | 4 | -5 | 0.9 | 0.9 | 0.9
COc1cc(S(=O)(=O)Nc2ccc(C)cc2)ccc1NC(=O)c1ccncc1 | 23 | 5 | 1 | 1 | 1.1
O=C(CNc1cccc2ccccc12)N/N=C/C(Br)=C/c1ccccc1 | -2 | 72* | 0.8 | 0.6 | 0.6
O=C(CSc1ccncc1)Nc1ccc2ccccc2c1 | 91* | 21 | 0.9 | 0.9 | 0.8
O=C(N/N=C/c1ccccc1)c1ccc(CN2C(=O)c3cccc4cccc2c34)cc1 | 11 | -9 | 0.9 | 0.8 | 0.8
COc1ccccc1NC(=S)N(Cc1ccc(C)cc1)Cc1cccnc1 | 6 | 74* | 0.9 | 0.8 | 1
OC1CCN(C(=S)NCCc2ccccc2)CC1 | -5 | -4 | 1.1 | 1 | 1.1
CCCCCCOc1ccc(NC(=O)CC2C(=O)N(CC)C(=S)N2Cc2ccco2)cc1 (stereo not given) | 66* | 62* | 0.9 | 0.8 | 0.9
Cc1ccc(S(=O)(=O)Nc2ccc3nc(-c4cccn4C)[nH]c3c2)cc1 | 13 | -1 | 0.9 | 1 | 1
N#CC1=C(N)SC(N)=C(C#N)C1c1c(Cl)cccc1Cl | 9 | 63* | 1.3 | 0.8 | 0.9
COC(=O)NCC(c1cccnc1)N1CCN(c2ccccc2F)CC1 (stereo not given) | 56* | 3 | 1.1 | 1.1 | 1.1
SMILES | Lmaj promast | WT yeast gro inh | PMI activator | Diaphorase act | PMI act satM6P
Cc1cccc(NC(=O)CCC(=O)OCC(=O)c2ccc(Oc3ccc([N+](=O)[O-])cc3)cc2)c1 | -6 | -6 | 1 | 0.3 | 1
Cc1cc(=O)[nH]c(-c2cccnc2)n1 | -10 | -7 | 1.1 | 1.1 | 1.1
C/C(CC(=O)Nc1cccc(C(F)(F)F)c1)=N\NC(=O)C1CCCCC1 | -3 | -14 | 0.9 | 0.9 | 0.9
c1ccc(CN2CCC(Nc3nc(-c4cccs4)nc4ccccc34)CC2)cc1 | 100* | 48 | 1 | 1 | 1
O=S(=O)(NC1CCCCC1Oc1ccccc1)c1ccc(Cl)cc1 (stereo not given) | 75* | 61* | 0.9 | 0.8 | 0.9
O=C(CN1CCCC1)Nc1ccc(Oc2ccc(NC(=O)CN3CCCC3)cc2)cc1 | 79* | -2 | 1 | 1.1 | 1
N/C(=N\OC(=O)/C=C/c1ccc(Br)cc1)c1ccccn1 | 77* | 7 | 1 | 1.1 | 1
COc1ccc(S(=O)(=O)N2CCCN(Cc3cccc(F)c3)CC2)cc1 | 90* | 8 | 1 | 0.9 | 1
Cc1cc(Cl)ccc1NC(=S)NCCC(c1ccccc1)c1ccccc1 | 30 | 74* | 0.9 | 0.8 | 0.9
CN=C1c2cc3cc(OC)ccc3n2CCN1Cc1ccccc1 | 23 | 1 | 1.1 | 1.1 | 1.4
CS(=O)(=O)N1CCC(Oc2ccccc2C(=O)N2CCN(CC3CC3)CC2)CC1 | -3 | -4 | 1 | 1 | 1.1
Cc1ccccc1N1C(=O)CSC1=C(C#N)C#N | -4 | -11 | 1.2 | 0.9 | 1
CNC(=O)CSc1nnc(-c2ccccc2)n1C | -3 | 3 | 1 | 0.9 | 1
CC(=O)CSc1ncnc2sc3c(c12)CCCC3 | 1 | 22 | 0.9 | 0.8 | 0.9
CCN(Cc1cc2ccccc2[nH]c1=O)S(=O)(=O)c1ccccc1 | 3 | -13 | 0.8 | 0.8 | 0.8
COc1ccc(NC(=O)c2ccco2)cc1NC(=O)c1ccco1 | 5 | 10 | 1 | 0.9 | 1
Cc1ccc(C(C)C)c(OCC(=O)Nc2ccccc2N2CCN(C)CC2)c1 | 60* | -29 | 0.8 | 0.8 | 0.8
Cc1ccc2c(c1)c(N=NC(N)=S)c(O)n2Cc1ccccc1 | 44 | 6 | 1 | 0.9 | 0.9

Screening results (PubChem)
